Common to all, as to assay type: ADME, organism-based
Data set [1] in a line: Initial plasma concentration in Sprague-Dawley rat at 5 mg/kg, iv administered as single dose by LC-MS/MS analysis.
Data set [2] in a line: Half life in Sprague-Dawley rat at 30 mg/kg, po by LC-MS/MS analysis. Conditions: in vivo.
Data set [3] can be described thus: Half life in Sprague-Dawley rat at 5 mg/kg, iv administered as single dose by LC-MS/MS analysis. As to conditions: in vivo. In outline:
(§1)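 SD rats given 5 mg/kg intravenously, n = 3; pharmacokinetic parameters derived from plasma concentrations.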

The nature of data set [4]: MRT (0 to t) in Sprague-Dawley rat at 5 mg/kg, iv administered as single dose by LC-MS/MS analysis. As to conditions: in vivo.
Data set [5] can be described thus: Clearance in Sprague-Dawley rat at 5 mg/kg, iv administered as single dose by LC-MS/MS analysis. As to conditions: in vivo. In outline: as §1
Data set [6] is described as follows: MRT (0 to t) in Sprague-Dawley rat at 30 mg/kg, po by LC-MS/MS analysis. As to conditions: in vivo. In a few lines: (§2)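 SD rats given a single oral gavage dose of 30 mg/kg, n = 3; plasma levels by LC-MS/MS; bioavailability computed against the 5 mg/kg intravenous arm.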
Data set [7] is described as follows: Apparent volume of distribution in Sprague-Dawley rat at 5 mg/kg, iv administered as single dose by LC-MS/MS analysis. Conditions: in vivo, read-out: Vz. In outline:
as §1

The nature of data set [8]: MRT (0 to infinity) in Sprague-Dawley rat at 5 mg/kg, iv administered as single dose by LC-MS/MS analysis. As to conditions: in vivo.
A short description of data set [9]: Oral bioavailability in Sprague-Dawley rat at 30 mg/kg by LC-MS/MS analysis. Conditions: in vivo. In a few lines: as §2
Data set [10] in a line: AUC (0 to infinity) in Sprague-Dawley rat at 5 mg/kg, iv administered as single dose by LC-MS/MS analysis. Conditions: in vivo. More on the design: dose 5 mg/kg, time infinity, route intravenous. In outline:
as §1

Data set [11] can be described thus: Tmax in Sprague-Dawley rat at 30 mg/kg, po by LC-MS/MS analysis. As to conditions: in vivo. In a few lines: as §2
The nature of data set [12]: Volume of distribution at steady state in Sprague-Dawley rat at 5 mg/kg, iv administered as single dose by LC-MS/MS analysis. As to conditions: in vivo, read-out: Vdss.
The nature of data set [13]: AUC (0 to t) in Sprague-Dawley rat at 5 mg/kg, iv administered as single dose by LC-MS/MS analysis. As to conditions: in vivo. In outline: as §1

Here are results for 1 molecule from ChEMBL document CHEMBL4118104, “Design, Synthesis, and Evaluation of Orally Bioavailable Quinoline-Indole Derivatives as Innovative Multitarget-Directed Ligands: Promotion of Cell Proliferation in the Adult Murine Hippocampus for the Treatment of Alzheimer's Disease” (J Med Chem, 2018).

In [1], `Cl.Oc1ccc2[nH]c(-c3ccc4c(Cl)cc(Cl)c(O)c4n3)cc2c1` gave a C0 of 4.93 µg/mL. Moreover, the results for the half-life in [2] and in [3] were 215 min and 55.8 min, respectively. Besides, the results for the MRT last in [4] and in data set [6] were 22.8 min and 152 min, respectively. Further, the clearance in [5] was 2.36 L/h/kg. Moreover, the Vd in [7] was determined as 2.49 L/kg; in [12], 0.954 L/kg. The molecule also showed an MRT inf in data set [8] of 24.6 min. The bioavailability in data set [9] was 14.1%. The same molecule had an area under the curve AUC(0-inf) in data set [10] of 2.12 µg·h/mL. The Tmax in data set [11] came to 30 min. In data set [13], this molecule gave an AUC(0-t) of 2.11 µg·h/mL.

The half-life is the time in which the quantity being followed falls by half. Read a high half-life as slow loss. By MRT last is commonly meant a mean duration of stay, worked out from the concentration-time curve. Broadly, the clearance is the rate of elimination divided by the concentration. High values mean efficient removal, low ones inefficient removal. The MRT inf is a mean duration of stay, worked out from the concentration-time curve. What is called bioavailability is dose-corrected exposure relative to a reference, in per cent. Lower therefore signals little systemic uptake. A word on the AUC(0-inf): it is the area under the concentration-time curve extrapolated to infinity. Read a high AUC(0-inf) as high exposure. Usually Tmax stands for the time at which the peak concentration occurs. The AUC(0-t) is exposure summed from dosing to a finite time, without extrapolation to infinity.
